Screening data as filed in PubChem BioAssay.
KCNQ1 pot = potentiates or activates the human KCNQ1 potassium channel; B-score at 10 µM; P51787; 0.35% of 310,000 active; CHO-K1 KCNQ1, thallium flux FluxOR fluorescence; active compounds read high;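 active means fluorescence ratio B-score, a plate-corrected score, at least three library SD, with initial intensity B-score within 5 SD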
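assay system = CHO-K1 cells stably expressing KCNQ1 | medium = assay buffer, equal DMSO in all wells | timing = 37 °C overnight plating, 90-min dark dye load, 20-min compound pretreatment | measured by = kinetic FluxOR thallium fluorescence, 10-s 1-Hz baseline, 110-s post-stimulus read | measure = fluorescence change relative to baseline, converted to B score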
hERG rescue = shields human hERG channel from block by proarrhythmic agents | CHO-hERG, FluxOR thallium flux, dofetilide IC70 present | Q12809 | AID 1511 | activation (rescue from dofetilide block), less the hit threshold, % at 10 µM | 0.51% of 310,000 active;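 active means activation above the mean of controls blocked by dofetilide plus 5 SD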;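 further: thallium influx through hERG after potassium depolarization seen as dye fluorescence rise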
KCNQ1 block = inhibitors of human KCNQ1 potassium channel. P51787. CHO-K1 KCNQ1, FluxOR thallium flux fluorescence; active compounds read high. B-score at 10 µM. 1.3% of 310,000 active. AID 2642;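 active means compounds whose thallium flux B-score, printed positive for inhibition, exceeds three library SD while starting fluorescence stays within three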;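 further: channel opened by potassium depolarization with thallium stimulus after 20 min compound exposure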
KCNK3 block = human KCNK3 channel inhibition, primary screen; O14649; B-score at 10 µM; 0.84% of 340,000 active; CHO-KCNK3 thallium flux, FluxOR fluorescence; active compounds read low;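 active means B-score under library mean minus 4 SD, starting fluorescence ratio at most library mean plus 5 SD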;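 further: more negative B-score means stronger inhibition of thallium flux through KCNK3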
PHOSPHO1 inh = blocks human PHOSPHO1 phosphatase activity. 1.1% of 290,000 active. Q8TCT1. AID 1565. inhibition, % at 13.3 µM. recombinant PHOSPHO1, absorbance phosphatase assay; in the data active means inhibition above about 60%
KCNK9 inh = inhibitors of human KCNK9 two-pore domain potassium channel; Q9NPC2; HEK293 KCNK9, FluxOR thallium flux fluorescence; active compounds read low; B-score at 10 µM; 1.2% of 310,000 active;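 active means ratio B-score over 3 SD below the library mean, with starting fluorescence within 5 SD of its mean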;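 further: negative B-score means less thallium flux so channel inhibition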
Active calls of the source: *. Most compounds without a hit are left out; they make up all but 4% or so of the library.

For COc1ccc(OC)c(S(=O)(=O)Nc2ccc(O)c3ccccc23)c1 the results were KCNQ1 pot inactive, hERG rescue 11*, KCNQ1 block inactive, KCNK3 block inactive, PHOSPHO1 inh 17 and KCNK9 inh inactive.
`CCOc1ccc(N(CC(=O)N2CCN(c3ccccc3OC)CC2)S(=O)(=O)c2ccc(C)cc2)cc1` gave KCNQ1 pot inactive, hERG rescue -11, KCNQ1 block 9*, KCNK3 block inactive and KCNK9 inh inactive.
For COC(C[C@@H](O)CC(=O)[C@H](C)OCc1ccccc1)OC the results were KCNQ1 pot inactive, hERG rescue -3, KCNQ1 block inactive, KCNK3 block inactive, PHOSPHO1 inh 22 and KCNK9 inh inactive.
`COc1ccc(-n2c(-c3ccccc3)nnc2-c2ccc(Cl)cc2)cc1` gave KCNQ1 pot inactive, hERG rescue -2, KCNQ1 block inactive, KCNK3 block inactive, PHOSPHO1 inh 7 and KCNK9 inh inactive.
CNC(=S)NNC(=O)c1cccn(Cc2ccc(Cl)cc2Cl)c1=O was read as KCNQ1 pot inactive, hERG rescue -16, KCNQ1 block 7*, PHOSPHO1 inh -61 and KCNK9 inh inactive.
Cc1ccccc1CN1C(=O)c2ccccc2S(=O)c2ccc(C(=O)NCCCN3CCOCC3)cc21 (centres undefined) was read as KCNQ1 pot inactive, hERG rescue -10, KCNQ1 block inactive, KCNK3 block inactive, PHOSPHO1 inh 28 and KCNK9 inh inactive.
Cc1cccc(NS(=O)(=O)c2ccc(-c3ccc(=O)[nH]n3)o2)c1 was read as KCNQ1 pot inactive, hERG rescue -10, KCNQ1 block inactive, KCNK3 block inactive, PHOSPHO1 inh 12 and KCNK9 inh inactive.
Screening CCCCCCCNC(=O)C1(CC2CC(c3ccc(Cl)cc3)=NO2)CCN(C(=O)OC(C)(C)C)CC1 (centres undefined) returned KCNQ1 pot inactive, hERG rescue -10, KCNQ1 block 8*, KCNK3 block inactive, PHOSPHO1 inh 25 and KCNK9 inh inactive.
CN(C)CCOC(=O)c1sc2ccccc2c1Cl was read as KCNQ1 pot inactive, hERG rescue -4, KCNQ1 block inactive, KCNK3 block inactive, PHOSPHO1 inh 11 and KCNK9 inh inactive.
Screening CCCc1nc2ccccc2c(C(=O)OCC(=O)N2CCc3ccccc32)c1CC returned KCNQ1 pot inactive, hERG rescue -11, KCNQ1 block inactive, KCNK3 block inactive, PHOSPHO1 inh -6 and KCNK9 inh -6.6*.
For CCN(CC(=O)Nc1cc(Cl)ccc1C)c1ncnc2sc(C)c(C)c12 the results were KCNQ1 pot inactive, hERG rescue -11, KCNQ1 block inactive, KCNK3 block inactive, PHOSPHO1 inh 2 and KCNK9 inh -6.6*.
CC(C)(CN1CCN(Cc2ccccc2)CC1)NS(=O)(=O)c1ccccc1 was read as KCNQ1 pot inactive, hERG rescue -9, KCNQ1 block inactive, KCNK3 block inactive, PHOSPHO1 inh 32 and KCNK9 inh inactive.
For Cc1cccc(C(=O)NNC(=O)C(=O)NC(C)(C)C)c1 the results were KCNQ1 pot inactive, hERG rescue -2, KCNQ1 block inactive, KCNK3 block inactive, PHOSPHO1 inh 30 and KCNK9 inh inactive.
`S=C(NCCc1ccccc1)NC1CCCCCC1` gave KCNQ1 pot inactive, hERG rescue -14, KCNQ1 block inactive, KCNK3 block inactive, PHOSPHO1 inh 10 and KCNK9 inh inactive.
`S=c1[nH]nc(-c2ccco2)n1/N=C/c1ccccc1Cl` gave KCNQ1 pot inactive, hERG rescue -2, KCNQ1 block inactive, KCNK3 block inactive, PHOSPHO1 inh 38 and KCNK9 inh inactive.
Screening COC(=O)c1sccc1NC(=O)Nc1cccc(C)c1C returned KCNQ1 pot inactive, hERG rescue -11, KCNQ1 block inactive, KCNK3 block inactive, PHOSPHO1 inh 61* and KCNK9 inh inactive.
Screening CC(=O)c1cnc(Nc2nc(C)c3cc(C)c(C)cc3n2)nc1C returned KCNQ1 pot inactive, hERG rescue 7.7*, KCNQ1 block inactive, KCNK3 block inactive, PHOSPHO1 inh 4 and KCNK9 inh inactive.
For COc1ccc2cc(C(C)=O)c(=O)oc2c1 the results were KCNQ1 pot inactive, hERG rescue -3, KCNQ1 block inactive, KCNK3 block inactive, PHOSPHO1 inh -19 and KCNK9 inh inactive.
`COc1ccccc1C(=O)NNC(=S)NC(=O)c1sc2ccccc2c1Cl` gave KCNQ1 pot 25*, hERG rescue 25*, KCNQ1 block inactive, KCNK3 block inactive, PHOSPHO1 inh -7 and KCNK9 inh inactive.
Screening CCCNC(=O)C12CCC(C)(C(=O)O1)C2(C)C (centres undefined) returned KCNQ1 pot inactive, hERG rescue -7, KCNQ1 block inactive, KCNK3 block inactive, PHOSPHO1 inh 20 and KCNK9 inh inactive.
`Cc1cccc(NC(=O)Nc2c(C)n(C)n(-c3ccccc3)c2=O)c1` gave KCNQ1 pot inactive, hERG rescue -7, KCNQ1 block inactive, KCNK3 block inactive and KCNK9 inh inactive.
COC(=O)c1ccc(-n2nnnc2SC)cc1 was read as KCNQ1 pot inactive, hERG rescue -11, KCNQ1 block inactive, KCNK3 block inactive, PHOSPHO1 inh 81* and KCNK9 inh inactive.
For CCSCc1nnc(SCC(=O)Nc2nccs2)n1CC the results were KCNQ1 pot inactive, hERG rescue -6, KCNQ1 block inactive, KCNK3 block inactive, PHOSPHO1 inh 60* and KCNK9 inh inactive.
Screening CCN(CC)c1ccc(CNc2nc3ccccc3n2CCN2CCCCC2)cc1 returned KCNQ1 pot inactive, hERG rescue -18, KCNQ1 block 7*, KCNK3 block inactive, PHOSPHO1 inh 18 and KCNK9 inh inactive.
For O=C(Cc1ccccc1)NCC(=O)N/N=C/c1cccs1 the results were KCNQ1 pot inactive, hERG rescue -10, KCNQ1 block inactive, KCNK3 block inactive, PHOSPHO1 inh 24 and KCNK9 inh inactive.
For CCOC(=O)C1CCCN(c2c(C(=O)c3ccccc3)cnc3ccccc23)C1 (centres undefined) the results were KCNQ1 pot inactive, hERG rescue -19, KCNQ1 block inactive, KCNK3 block inactive, PHOSPHO1 inh 2 and KCNK9 inh inactive.
Screening O=c1c2c3c(sc2[nH]c(=S)n1Cc1ccco1)CCC3 returned KCNQ1 pot 15*, hERG rescue 11*, KCNQ1 block inactive, KCNK3 block inactive, PHOSPHO1 inh 56 and KCNK9 inh inactive.
Screening CCOC(=O)Cn1c(CN2CCOCC2)nc2c1c(=O)n(C)c(=O)n2C returned KCNQ1 pot inactive, hERG rescue -10, KCNQ1 block inactive, KCNK3 block inactive, PHOSPHO1 inh 20 and KCNK9 inh inactive.
